Compounds with a hit are over-represented: about 3.1% of the library has one in this group of screens.
RBBP9 inh = human RBBP9 hydrolase inhibition. O75884. recombinant RBBP9, FP-Rh probe fluorescence polarization. inhibition, % at 7.94 µM. hit rate 0.2% among 220,000;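 active means inhibition above the campaign mean of all tested compounds plus 3 SD, cut at about 14% in these data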;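 further: plate controls were DMSO wells with RBBP9 for no effect and wells lacking RBBP9 protein for full effect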
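Material: RBBP9 protein. Amount: RBBP9 at 2.5 µM in dispensed solution, before mixing. Schedule: 30 min then 45 min, 25 °C. Medium: Tris buffer pH 8.0, NaCl, Pluronic. Measured by: fluorescence polarization. Measure: percent inhibition from mP, scaled between DMSO and no-protein wells. Replication: one well per compound.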
PRMT1 FP inh = inhibitors of human PRMT1 | Q99873 | recombinant PRMT1, activity-based probe fluorescence polarization | inhibition, % at 2.79 µM | hit rate 1.3% among 370,000 | AID 652257;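 active means inhibition above about 21% made by adding two undisclosed values, limit read from the data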
UHRF1 MBD2 ctr = UHRF1 methyl-DNA binding inhibition. inhibition, % at 4.4 µM. UHRF1 binding to methylated oligo, TR-FRET. AID 687016. Q96T88. hit rate 0.75% among 370,000; in the data active means inhibition above about 21%;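 further: UHRF1 SRA domain binding a hemimethylated CpG hairpin DNA probe; 0% = median of test compound wells and 100% = reference inhibitor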
Target sequence (Q96T88 whole entry, looked up, the tested form may be a part): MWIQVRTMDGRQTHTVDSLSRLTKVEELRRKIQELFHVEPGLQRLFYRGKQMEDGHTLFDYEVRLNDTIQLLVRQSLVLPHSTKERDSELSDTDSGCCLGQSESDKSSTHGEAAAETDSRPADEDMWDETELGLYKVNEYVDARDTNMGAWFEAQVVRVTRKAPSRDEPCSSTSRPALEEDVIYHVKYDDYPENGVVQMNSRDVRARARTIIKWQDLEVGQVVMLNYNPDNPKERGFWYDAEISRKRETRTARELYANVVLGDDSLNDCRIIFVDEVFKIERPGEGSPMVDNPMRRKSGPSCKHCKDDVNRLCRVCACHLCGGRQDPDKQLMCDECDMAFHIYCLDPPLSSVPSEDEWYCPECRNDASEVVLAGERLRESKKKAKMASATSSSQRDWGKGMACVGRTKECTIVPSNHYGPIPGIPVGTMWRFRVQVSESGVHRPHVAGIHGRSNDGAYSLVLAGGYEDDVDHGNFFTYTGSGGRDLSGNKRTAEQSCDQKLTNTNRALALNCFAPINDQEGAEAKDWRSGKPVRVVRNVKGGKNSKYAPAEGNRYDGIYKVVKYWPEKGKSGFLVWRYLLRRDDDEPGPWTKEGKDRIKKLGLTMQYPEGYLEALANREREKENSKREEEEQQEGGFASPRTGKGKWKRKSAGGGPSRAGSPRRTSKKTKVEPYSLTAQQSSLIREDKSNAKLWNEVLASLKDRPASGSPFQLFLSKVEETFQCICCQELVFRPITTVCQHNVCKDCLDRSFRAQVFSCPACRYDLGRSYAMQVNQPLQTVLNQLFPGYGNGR
MBD2 inh = blocks human MBD2 binding to methylated DNA | hit rate 0.31% among 370,000 | inhibition, % at 4.4 µM | AID 686964 | TR-FRET, MBD2 binding to methylated oligonucleotide | Q9UBB5; in the data active means inhibition above about 13%
ABHD5 PLIN5 PPI = ABHD5-PLIN5 protein interaction inhibition; Q00G26+Q8WTS1; Split G. princeps luciferase complementation, luminescence, 4 h; inhibition, % at 4 µM; hit rate 0.78% among 360,000;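 active means inhibition above the mean inhibition across every tested compound plus 3 SD, cut at about 22% in these data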;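 further: 0% = DMSO only wells and the 100% control is not disclosed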
LEDGF integ inh = blocks HIV-1 LEDGF/p75-dependent DNA integration | TR-FRET IN-LEDGF/p75 DNA integration, Eu/Cy5 | inhibition, % at 3.7 µM | hit rate 0.64% among 370,000 | AID 743269;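 active means inhibition above the screen-wide mean plus 3 SD, cut at about 13% in these data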;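 further: signal is the Cy5 over europium emission ratio at 671 and 618 nm; 0% = plate median of compound wells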
ABHD5 PLIN5 conf = ABHD5-PLIN5 interaction inhibition, confirmed. shares compounds with ABHD5 PLIN5 PPI. biochemical ABHD5-PLIN5 interaction, luminescence. inhibition, % at 4 µM. hit rate 67% among 2,200; in the data active means inhibition above about 23%;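 further: 0% = DMSO vehicle wells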
HNF4 split-luc = counter-screen for ABHD5-PLIN5 inhibitors: HNF4 split-luciferase. inhibition, % at 4 µM. AID 651674. HNF4 dimerization, luminescence, biochemical. shares compounds with ABHD5 PLIN5 PPI. hit rate 77% among 2,200;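 active means mean inhibition across replicate wells exceeding the computed hit threshold, cut at about 13% in these data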;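 further: light from luciferase halves that rejoin when HNF4 fusion proteins dimerize; 0% = DMSO only wells and the 100% control is not given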
* = called active by the depositor; . = not tested or not shown.

SMILES	RBBP9 inh	PRMT1 FP inh	UHRF1 MBD2 ctr	MBD2 inh	ABHD5 PLIN5 PPI	LEDGF integ inh	ABHD5 PLIN5 conf	HNF4 split-luc
Cc1cccc(/C=N/n2c(-c3ccncc3)n[nH]c2=S)c1	-6	17	-3	4	0	3	.	.
CCOc1ccc(S(=O)(=O)NCc2ccco2)c2ccccc12	-3	4	0	-5	26*	3	8	7
COc1ccc(NC(=O)CCc2nnc3ccc(NCc4ccco4)nn23)cc1OC	.	-1	-2	-3	34*	2	12	13*
Cc1ccc(S(=O)(=O)N2CCCCC2)cc1NC(=O)Cn1ncc(Cl)c(Cl)c1=O	.	2	5	-2	26*	12	23*	14*
O=c1c(-c2ccco2)nc2ccccc2n1C(CCc1ccccc1)c1nc2ccccc2[nH]1 (configuration not stated)	.	5	-3	2	72*	6	55*	10
O=c1[nH]c(C2CCN(S(=O)(=O)c3ccc(S(=O)(=O)NC4CC4)cc3)CC2)nc2c1nnn2Cc1ccccc1	.	-1	0	-4	3	-2	.	.
CC1(C)CC(=O)C(C(C2=C(O)CC(C)(C)CC2=O)c2ccc(O)c([N+](=O)[O-])c2)=C(O)C1	2	11	1	-3	24*	1	73*	57*
CN1C(=O)C(=C2CCCCCC2)SC1=S	3	12	0	7	-13	4	.	.
CN1C(=S)N(c2cccnc2)C(=O)/C1=C\c1ccc(C(C)(C)C)cc1	-10	-2	0	2	38*	0	65*	55*
O=C(OC12CCCN(C1)/C(=C/c1cccc(Cl)c1)C2)c1ccco1 (configuration not stated)	.	1	0	4	.	-1	.	.
CN(C)CCC1(C2=CCCC2)CC/C(=C/c2ccc(Cl)cc2)C1=O (configuration not stated)	.	4	-1	2	32*	-3	39*	21*
O=C(C=Cc1cccnc1)c1ccccc1	.	12	3	11	74*	-5	84*	81*
CC(OC(=O)/C=C/c1ccco1)C(=O)Nc1cccc([N+](=O)[O-])c1 (configuration not stated)	-4	-1	-3	1	2	3	.	.
CCCCCNC(=O)C(c1ccncc1)n1c(=O)c(-c2ccco2)nc2ccccc21 (configuration not stated)	.	8	-2	-5	58*	-1	35*	15*
Cc1cc(NC(=O)CSc2nc3[nH]c(=O)cc(O)c3s2)ccc1Br	.	8	-2	-2	2	3	.	.
O=C(NCc1ccccc1)C(c1ccccc1F)n1c(=O)c(-c2ccco2)nc2ccccc21 (configuration not stated)	.	13	-5	-6	67*	8	69*	32*
Cc1cc(C)c(C(=O)/C=C/c2cccc3ccccc23)c(=O)[nH]1	-14	-1	-4	0	54*	-1	64*	61*
C#CCOCCOCCOCCNc1nc(N2CCN(C(=O)CCCCCCCCCCNC(=O)[C@H](CCCCN)n3cc(CCO)nn3)CC2)nc(N2CCN(C(=O)CCCCCCCCCCNC(=O)[C@@H]([C@H](C)O)n3cc(C)nn3)CC2)n1	.	.	.	.	45*	.	29*	13*
Cc1nnc(C)n1N=Cc1ccc(Cl)c([N+](=O)[O-])c1	.	0	1	-1	.	-1	.	.
CC1(C)CC(=O)C=C(Nc2ccccc2NC(=O)c2cc(F)ccc2F)C1	.	2	-4	-2	.	1	.	.
CC(O)CNCCCOc1ccc(Cl)cc1C(C)(C)C (configuration not stated)	-10	1	1	-4	29*	1	11	6
COc1cc(/C=C2\SC(=S)N(C(C(=O)O)c3ccccc3)C2=O)ccc1O (configuration not stated)	-105	17	-12	-8	-9	-4	.	.
COc1ccc(C(C(=O)NCc2ccccc2)n2c(=O)c(-c3ccco3)nc3ccccc32)cc1 (configuration not stated)	.	13	-5	1	72*	2	78*	42*
CC(C)[C@H]1Cn2nnc(-c3ccccc3)c2Cn2c3ccccc3c(=O)n21	.	-2	1	-1	.	2	.	.
O=[N+]([O-])c1ccc(S(=O)(=O)c2ccccc2)nc1	.	29*	-1	3	54*	1	57*	109*
SMILES	RBBP9 inh	PRMT1 FP inh	UHRF1 MBD2 ctr	MBD2 inh	ABHD5 PLIN5 PPI	LEDGF integ inh	ABHD5 PLIN5 conf	HNF4 split-luc
CCN(CC)CC(C)(C)C(=O)/C=C/c1ccc(/C=C/C(=O)C(C)(C)CN(CC)CC)cc1	.	13	0	-1	95*	-9	101*	107*
O=c1[nH]cnc(O)c1C1C=CC=CC=C1	.	3	2	4	50*	-4	32*	49*
CCOc1cccc(C=NNC(=O)C(=O)Nc2cccc(C(F)(F)F)c2)c1O	.	2	1	3	.	-6	.	.
C[C@H]1CN([C@@H](C)CO)C(=O)CCCn2nncc2CO[C@@H]1CN(C)CC1CC1	.	-4	-1	5	.	0	.	.
C=CCC1(C)C(=O)N(c2ccccc2)c2ccccc21 (configuration not stated)	-3	0	-2	0	32*	-3	5	4
Cc1ccc(/C=N/N2CCN(C3c4ccccc4-c4ccccc43)CC2)o1	2	16	-1	3	26*	-2	8	13*
C#CCN1CC(N(C)CCOC(=O)c2occ3ccccc23)CS1(=O)=O (configuration not stated)	.	-4	3	2	.	3	.	.
Cc1oc2c(c1C(=O)c1ccc(Cl)cc1)C(=O)C(=O)c1ccccc1-2	4	0	0	1	55*	1	81*	35*
Cc1cccnc1NC(=O)CCc1nnc2ccc(NCc3ccco3)nn12	.	13	6	7	32*	2	11	6
CCOc1ccc(C(=O)CC(NCc2cccs2)C(=O)O)cc1 (configuration not stated)	2	14	1	2	57*	-2	91*	110*
O=C1/C(=C/c2cccc([N+](=O)[O-])c2)CCc2ccccc21	1	7	6	6	37*	-3	56*	46*
CCOC(=O)Cn1cc(CN2C(C(=O)OC)CN(Cc3ccccc3)CCS2(=O)=O)nn1 (configuration not stated)	.	-4	17	5	.	2	.	.
COC(=O)CSc1nnc(-c2ccc(NS(=O)(=O)c3ccc(C(C)(C)C)cc3)cc2)o1	.	-1	1	-1	.	2	.	.
C=CCOC(=O)N[C@H](c1ccc2ccccc2c1)[C@H](C)/C=C/CC(=O)OC	.	-1	0	1	.	-1	.	.
CC(=O)OC1CC2C(C)(C)C(=O)C=CC2(C)C2CCC3(C)C(c4ccoc4)OC(=O)C4OC43C12C (configuration not stated)	.	1	0	7	24*	0	42*	34*
COC(=O)[C@]12C[C@H](CC(=O)N3CCN(C(=O)C4CC4)CC3)C(=O)N(Cc3ccc(Cl)cc3Cl)C1=C[C@H](C1CCCC1)O[C@@H]2C	.	0	1	3	.	-7	.	.
COC(=O)C1C(=O)C=C(Nc2ccc(F)cc2)CC1c1ccc(OC)cc1 (configuration not stated)	-8	-1	-3	0	-4	-4	.	.
